Source: PubChem (several laboratories)
An excerpt weighted towards active compounds, which were near 1.6% of everything screened.
NCF1 inh: p47phox/p22phox peptide binding inhibitors, primary screen, biochemical, uHTS, NADPH oxidase regulatory subunit; Neutrophil cytosol factor 1 (Homo sapiens), P14598; AID 1274, 2008; fluorescence polarization, 2 h; 220,000 tested, 0.53% active; inhibition, % at 24.7 µM;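 further: 0% = p47phox with labelled peptide and 100% = labelled peptide alone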
UBC9 SUMO inh: inhibitors of in vitro SUMOylation cascade, primary screen, biochemical, HTRF, uHTS. inhibition, % at 35 µM. HTRF SUMOylation assay, SAE1/SAE2 + UBC9. 290,000 tested, 0.36% active. SUMO-conjugating enzyme UBC9 (Homo sapiens), P63279; in the data active means inhibition above about 50%, passing the limit was not always enough
TbMetRS inhib: T. brucei MetRS inhibitors, primary screen, biochemical, luminescence; inhibition, % at 11.9 µM; AID 624268, 2012; 360,000 tested, 0.4% active; purified T. brucei MetRS, ATP depletion, Kinase-Glo luminescence;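 active means inhibition above a per-plate cutoff of the control wells' mean inhibition plus 3 SD, cut at about 5.5% in these data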;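 further: 0% = DMSO wells median and 100% = median of wells with control inhibitor compound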
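Dosing: 11.9 µM single point; system: parasite MetRS enzyme; technique: luminescence of leftover ATP; times: 15 min enzyme-compound preincubation, 2 h reaction, 10 min detection, 25 °C; replicates: each compound tested once; read-out basis: percent inhibition relative to median high and low control wells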
eIF4E-4G inh: eIF4E–eIF4G protein interaction inhibitors, primary screen, biochemical, uHTS, TR-FRET, eIF4GI fragment; TR-FRET eIF4E-eIF4GI(517-606) binding, 2 h; 220,000 tested, 0.37% active; inhibition, % at 21.7 µM;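 further: 0% = full FRET control wells and 100% = background wells lacking eIF4GI fragment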
14-3-3 Bad PPI: inhibitors of 14-3-3 zeta/Bad binding, primary screen, biochemical, TR-FRET, bovine 14-3-3 zeta. TR-FRET 14-3-3zeta/Dy647-pBad peptide displacement, 1 h. inhibition, % at 21.7 µM. 220,000 tested, 0.71% active;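 active means inhibition above about 70%, limit read from the data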;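 further: 0% = full 14-3-3 plus peptide FRET controls and 100% = background without 14-3-3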
p97 ATPase inh: inhibitors of human p97 ATPase, primary screen, biochemical | Transitional endoplasmic reticulum ATPase (Homo sapiens), P55072 | recombinant p97 ATPase, Kinase-Glo ATP luminescence, 3 h | inhibition, % at 8 µM | 220,000 tested, 0.42% active; in the data active means inhibition above about 15%;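 further: 0% = DMSO vehicle and 100% = wells lacking enzyme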
Target sequence (P55072 whole entry, looked up): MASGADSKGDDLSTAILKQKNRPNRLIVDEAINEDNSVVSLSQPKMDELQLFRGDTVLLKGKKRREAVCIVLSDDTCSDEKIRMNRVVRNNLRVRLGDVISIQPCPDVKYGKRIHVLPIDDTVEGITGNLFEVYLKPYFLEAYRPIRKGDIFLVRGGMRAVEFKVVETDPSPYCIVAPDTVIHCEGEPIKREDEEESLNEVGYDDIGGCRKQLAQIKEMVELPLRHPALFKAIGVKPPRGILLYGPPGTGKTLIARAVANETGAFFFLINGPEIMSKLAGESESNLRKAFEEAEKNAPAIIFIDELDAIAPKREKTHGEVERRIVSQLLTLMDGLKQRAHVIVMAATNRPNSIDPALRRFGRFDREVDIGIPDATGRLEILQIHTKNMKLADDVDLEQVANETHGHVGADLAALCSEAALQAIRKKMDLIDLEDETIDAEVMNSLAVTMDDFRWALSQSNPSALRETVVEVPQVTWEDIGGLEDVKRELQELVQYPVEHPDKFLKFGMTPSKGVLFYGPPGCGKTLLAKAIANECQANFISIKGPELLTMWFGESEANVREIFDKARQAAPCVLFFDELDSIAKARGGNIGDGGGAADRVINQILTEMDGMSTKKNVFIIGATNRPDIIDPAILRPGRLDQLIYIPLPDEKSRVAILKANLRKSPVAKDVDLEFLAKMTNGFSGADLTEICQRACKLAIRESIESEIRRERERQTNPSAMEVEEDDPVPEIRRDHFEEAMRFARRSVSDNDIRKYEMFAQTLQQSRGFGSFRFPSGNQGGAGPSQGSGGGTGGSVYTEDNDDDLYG
An asterisk follows results filed as active; nt = no result given; [ ] = dose if it differs, or a comment.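 How the source made its calls, unless noted: active means inhibition above about 30% (limit read from the data); inactive means the rest.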

SMILES | NCF1 inh | UBC9 SUMO inh | TbMetRS inhib | eIF4E-4G inh | 14-3-3 Bad PPI | p97 ATPase inh
Cc1ccc(Cl)cc1-c1cc(C(=O)NCc2cc(C(F)(F)F)cc(C(F)(F)F)c2)[nH]n1 | nt | nt | -0.1 | nt | nt | nt
c1csc(-c2nn3c(Cn4cnc5ccccc54)nnc3s2)c1 | 7.4 | -1.4 | 0.0 | 33.2* | 6.7 | 0.6
COc1cc(CC(=O)Nc2ccc3c(c2)CCC3)cc(OC)c1OC | -11.5 | -2.5 | 0.7 | 59.6*[fluorescence artefact?] | -7.7 | -3.8
COc1ccc(Br)cc1CN1CCCC(C(=O)N2CCCCC2)C1 (centres undefined) | -8.6 | 13.5 | -0.8 | -9.3 | 73.2* | 0.8
Cc1noc(C)c1-c1ccc(C(=O)NCc2cccnc2)c2occc12 | nt | nt | 1.8 | nt | nt | nt
CC(=O)c1cc2cccc(OC3(C)CCN(Cc4ccc(-c5ccccn5)cc4)C3)c2o1 (centres undefined) | nt | nt | -0.3 | nt | nt | nt
O=C(Nc1cccc(S(=O)(=O)N2CCCCCC2)c1)c1ccc2c(c1)OCO2 | -7.9 | -10.9 | 0.1 | -3.2 | 77.7* | -0.7
O=C(CSc1nc2ncc(Cl)cc2[nH]1)NCCc1ccc(F)cc1 | -15.4 | 0.0 | 2.5 | 1.7 | -13.7 | 0.4
Cc1ccccc1OCC(=O)OCC(=O)NC1CCCC1 | nt | nt | -0.2 | nt | nt | nt
O=c1[nH]c(-c2ccccc2Cl)nc2c1sc(=S)n2-c1ccccc1 | -6.1 | 17.0 | 0.3 | 8.4 | 70.7* | 4.1
Cc1ccc(C(=O)OCCc2c(C)[nH]n(-c3ccccc3)c2=O)cc1 | 101.8* | -20.7 | -0.8 | -1.0 | -7.8 | -9.6
CCOC(=O)C1CCN(c2nc(-c3ccccc3)nc3c2oc2ccccc23)CC1 | -11.5 | -2.1 | 0.2 | 7.2 | 80.9* | -1.8
C#CCn1c(=NC(=O)c2cc(Cl)sc2Cl)sc2cc(S(N)(=O)=O)ccc21 | -29.3 | -0.6 | -1.2 | 4.4 | 76.4* | 1.7
c1ccc2c(c1)CCN(c1nc(CN3CCOCC3)nc3sc4c(c13)CCCC4)C2 | -19.2 | -0.5 | -0.1 | -3.4 | -6.0 | -6.1
CC1=C(C(=O)Nc2cc(C(=O)N3CCC(C)CC3)ccc2C)SCCO1 | nt | -27.5 | -0.6 | nt | nt | nt
Cc1cc2oc(C(=O)N(Cc3ccccc3)C3CCS(=O)(=O)C3)cc(=O)c2cc1Cl (centres undefined) | -5.4 | 0.7 | -0.5 | 6.2 | 88.4*[fluorescence artefact?] | -3.8
Cn1nc(-c2ccc(C(=O)Nc3cccc(Cl)c3)cc2)c2ccccc2c1=O | 7.7 | 37.5 | -1.5 | -37.3 | 7.7 | 5.9
COc1ccc2nc(NC(=O)c3cccc(-c4cc5ccccc5oc4=O)c3)sc2c1 | 38.9* | 23.9 | -0.1 | 29.7 | 69.0 | 0.2
O=C(Nc1ccc2c(c1)OCCO2)C(CCc1ccccc1)N1CCC(Cc2ccccc2)CC1 (centres undefined) | nt | nt | -0.8 | nt | nt | nt
O=C(Cc1ccc(F)cc1)Nc1nc(-c2ccc(F)c(F)c2)cs1 | nt | 4.7 | 0.1 | nt | nt | nt
CN1CCc2c(sc(NC(=O)c3cc4cc([N+](=O)[O-])ccc4s3)c2C(N)=O)C1 | 77.4* | 5.1 | nt | -8.7 | 72.0* | 8.7
Cc1ccc(C(=O)COc2ccc3c(C)cc(=O)oc3c2)cc1 | nt | 4.4 | -0.7 | nt | nt | nt
COc1cc(/C=N/NC(=O)C2c3ccccc3Oc3ccccc32)ccc1O | -19.0 | -9.4 | -1.0 | 40.8* | 33.2 | 3.9
CC(C)N1CCc2c(sc(NC(=O)c3ccc4ccccc4c3)c2C(N)=O)C1 | nt | -9.8 | -0.2 | nt | nt | nt
COc1cc2c(cc1NC(=S)NC(=O)/C=C/c1ccco1)oc1ccccc12 | -14.3 | 52.3* | -0.3 | -4.2 | -1.4 | 1.7
SMILES | NCF1 inh | UBC9 SUMO inh | TbMetRS inhib | eIF4E-4G inh | 14-3-3 Bad PPI | p97 ATPase inh
CN(CC(=O)Nc1ccccc1Cl)C(=O)C1CCN(C(=O)c2ccc(F)cc2)CC1 | nt | nt | 0.1 | nt | nt | nt
COc1ccc(CN2C(=O)c3cccnc3C2Nc2cc(Cl)ccc2OC)cc1 (centres undefined) | -1.9 | 32.5 | 0.5 | 98.8* | 95.5*[fluorescence artefact?] | 3.2
COc1ccc2c(CC(=O)OCC(=O)Nc3ccc(S(N)(=O)=O)cc3)coc2c1 | -12.0 | -2.9 | 0.4 | -2.5 | 3.0 | 5.2
Cc1ccc(NC(=O)CN2C(=O)NC3(CCCc4ccccc43)C2=O)cc1S(=O)(=O)N1CCOCC1 (centres undefined) | 40.0* | 4.3 | -0.7 | 1.0 | -8.9 | 8.1
O=C(Nc1ccccc1)c1cc([N+](=O)[O-])ccc1Cl | 41.8* | -0.9 | -1.0 | -14.7 | 0.6 | nt
CC(=O)Nc1c2c(nn1-c1ccccc1C)CS(=O)(=O)C2 | nt | 12.6 | 0.3 | nt | nt | nt
Cc1ccc(N2C(=O)c3n[nH]c(C)c3C2c2ccco2)cc1 (centres undefined) | 46.4* | 9.1 | 0.2 | -8.7 | -2.5 | -0.1
COc1ccc2c(c1)c(=O)oc1c(C)c(OCc3ccc(C(=O)O)cc3)ccc12 | nt | 55.3* | -1.0 | nt | nt | nt
Cc1cccc(OCC(=O)Nc2nonc2NC(=O)COc2cccc(C)c2)c1 | -6.9 | nt | -0.2 | -5.0 | 25.4 | 2.2
CCOC(=O)c1ccc(N2C(=O)CC(Nc3ccc(O)cc3)C2=O)cc1 (centres undefined) | 34.7* | 37.2 | -0.7 | 1.1 | -2.6 | -4.2
Cc1[nH]n(-c2ccc(F)cc2)c(=O)c1/C=N/c1sc2c(c1C#N)CCCC2 | -17.0 | 11.3 | -0.9 | 3.6 | 80.8* | -6.8
CS(=O)(=O)c1cnc(-c2ccccc2)nc1-c1ccc(Cl)c(Cl)c1 | 3.5 | 1.5 | -0.4 | 6.3 | 72.7* | 3.6
CCS(=O)(=O)N1CCN(C(C)CCc2ccccc2)CC1 (centres undefined) | 1.3 | 11.1 | -3.0 | 15.3 | 70.1* | -2.5
O=C(N[C@@H]1CC[C@@H](CCNC(=O)C2CCOCC2)O[C@@H]1CO)c1ccncc1 | nt | nt | -1.0 | nt | nt | nt
O=C1N(c2ccc(Cl)c(Cl)c2)CN(Cc2ccccc2)CN1n1cnnc1 | -4.3 | 60.7* | -0.4 | -0.7 | 8.4 | -0.1
O=C(N[C@@H](Cc1ccccc1)C(=O)NCc1ccc(F)cc1)C1CCNCC1 | nt | 4.1 | -0.7 | nt | nt | nt
CN(C)c1ccc(N=Cc2nc(-c3ccccc3)oc2O)cc1 | 58.4* | 16.9 | -1.8 | -2.1 | -18.9 | 1.7
O=C(O)c1ccc(-n2cncn2)c([N+](=O)[O-])c1 | -5.6 | 1.6 | 0.8 | 2.5 | 3.8 | 8.9
Cc1cccc(N2CSC3=C(C#N)C(c4ccc(C)o4)CC(=O)N3C2)c1 (centres undefined) | -15.8 | 78.4* | nt | 15.6 | 13.4 | 17.3*
